Measurements from paper PMC6207383 (International Journal of Nanomedicine, 2018).

Legend:
[1] = test system: HepG2-TS; test: CCK-8 cytotoxicity assay in HepG2 tumor spheres; assay type: cell-based, human
Outline: (§1)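 Cells seeded at 5×10^3/well and left overnight at 37°C to attach. They were then exposed for 48 h to graded concentrations of each agent alone or combined at fixed molar ratios (4:1, 2:1, 1:1, 1:2, 1:4). CCK-8 was added for about 2 h and A450 read. Viability = (AE–AB)/(AC–AB)×100%, using untreated and blank wells. HepG2 were grown in DMEM/10% FBS. Spheres were grown in DMEM-F12 with B27, ITS, 20 ng/mL EGF and bFGF, dissociated with Accutase and passed through a 100-µm sieve.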

[2] = test system: HepG2 cells; test: CCK-8 cytotoxicity assay in HepG2 cells; assay type: cell-based; settings: Homo sapiens, HepG2, 48 h
Outline: as §1

[3] = test system: HepG2 cells; test: Colony formation assay; assay type: cell-based, human; settings: DOX and ELC 0.01 µM, 24 hours treatment, 8–10 days growth
Outline: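 HepG2 cells were maintained in DMEM with 10% FBS and penicillin/streptomycin at 37°C, 5% CO2. They were seeded at 1×10^5 cells/well, left overnight, then exposed 24 h to free or nanoparticle test compounds (each drug at 0.01 µM final). Cells were trypsinized, reseeded at 800 cells/well and grown 8–10 days at 37°C. Colonies were stained with 1% crystal violet for 20 min at room temperature and counted by microscope.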

[4] = test system: HepG2 cells; test: Tumor sphere formation assay; assay type: cell-based, human; settings: DOX and ELC 0.15 µM, 7 days
Outline: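 Trypsinized HepG2 cells were seeded at 500 cells/well in ultra-low-attachment wells in DMEM/F12 with 1× B27, 1× ITS, 20 ng/mL EGF and 20 ng/mL bFGF, then left overnight. Cells were exposed to free or nanoparticle test compounds (each drug at 0.15 µM final). After 7 days, tumor spheres were counted by microscope.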

[5] = Tissue distribution study in vivo; design: species or system BALB/c nude mice; settings: iv 10 µg DiR per mouse, 2–24 hours
Outline: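 Male BALB/c nude mice (4–6 weeks, about 20 g) bore subcutaneous right-back tumours from 2×10^6 HepG2 cells. At about 300 mm3 they were randomised to saline, free DiR or DiR-loaded nanoparticles, given as a single tail-vein injection. Imaging was under isoflurane at 745/820 nm excitation/emission, at 2, 4, 6, 8, 12 and 24 h. At 24 h, excised organs and tumours were imaged and quantified as total radiant efficiency.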

Question: With `COc1cc2c(cc1OC)CN(CCc1ccc(NC(=O)c3cccc4c(=O)c5cccc(OC)c5[nH]c34)cc1)CC2` [ELC, elacridar] as the compound, how does the IC50 ([1]; Homo sapiens, HepG2, 48 h) read?
Answer: 13.7 ± 4.27 µM

Question: And the IC50 [2]?
Answer: 9.27 ± 2.61 µM

Question: What about the “number of colonies formed” value [3] of the same compound?
Answer: reduced the formation of colonies compared with the control

Question: What about the tumor sphere formation [4] of the same compound?
Answer: decreased tumor sphere formation compared with that in the control

Question: With `CCCCCCCCCCCCCCCCCCN1/C(=C/C=C/C=C/C=C/C2=[N+](CCCCCCCCCCCCCCCCCC)c3ccccc3C2(C)C)C(C)(C)c2ccccc21.[I-]` [free DiR] as the compound, how does the “DiR signals in real-time in vivo images” value [5] read?
Answer: No obvious DiR signals

Question: For `COc1cccc2c1C(=O)c1c(O)c3c(c(O)c1C2=O)C[C@@](O)(C(=O)CO)C[C@@H]3O[C@H]1C[C@H](N)[C@H](O)[C@H](C)O1` [DOX, doxorubicin], which IC50 ([1]; HepG2-TS, 48 hours, CCK-8) is on record?
Answer: 0.477 ± 0.0514 µM

Question: What about the “number of colonies formed” value [3] of the same compound?
Answer: reduced the formation of colonies compared with the control

Question: What about the tumor sphere formation [4] of the same compound?
Answer: decreased tumor sphere formation compared with that in the control
